This is a sample that favours compounds with a hit; in the whole collection about 12% have one here.
Lmaj promast: reduces viability of Leishmania major promastigotes. resazurin fluorescence viability. inhibition, % at 10 µM. 200,000 compounds, 9% hits; in the data active = inhibition above about 50%;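 note: promastigotes grown with compound for 44 hours at 28 °C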
KCC2 mod: KCC2 (human) Cl- transport modulation | KCC2 cells, thallium flux FluoZin-2 fluorescence | B-score of Tl+ flux slope (higher = more flux/activation; lower = inhibition) at 10 µM | 190,000 compounds, 2.2% hits;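 active = thallium flux slope and its plate-corrected score both differing from the plate sample mean at a set confidence after two filtering rounds, in either direction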;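 note: slope of fluorescence scaled to starting intensity during 10 to 20 s after thallium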
Diaph act CS: counter-screen for diaphorase-based assays: diaphorase activators and chemical reducers. Diaphorase/resazurin coupled assay, resorufin fluorescence, 16 min; active compounds read high; 1 = vehicle wells, 0 = NADH-free wells. activation factor at 20 µM. 190,000 compounds, 0.005% hits;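 active = diaphorase activity raised at least twofold by the compound at 20 µM; inactive = activation factor below 2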
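Material: Purified diaphorase enzyme from Clostridium kluyveri | Buffer or medium: 50 mM HEPES pH 7.4 with 4.542 mM MgCl2, 0.005% Tween 20 | Times: 16 min enzyme reaction, ambient temperature | Signal: Red resorufin fluorescence at 544/590 nm excitation/emission | Measure: Increased resorufin signal from activators or reducing compounds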
Diaph inh CS: inhibits diaphorase or chemically oxidizes, flagging diaphorase assay artifacts; diaphorase resazurin-to-resorufin fluorescence, NADH, 16 min; bacterial (C. kluyveri) enzyme, not human; inhibition, % at 20 µM; 190,000 compounds, 0.69% hits; AID 1217;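 active = primary screen inhibition at 20 µM above a set limit, cut at about 50% in these data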
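Benchmarks: positive control wells lacking NADH, neutral wells with DMSO only. System: bacterial diaphorase enzyme (C. kluyveri). Input: 0.14 U/mL diaphorase, enzyme working solution. Detection: resorufin fluorescence, excitation 544 nm, emission 590 nm. Times: 16-min room-temperature incubation before reading.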
ROMK mod: modulates human ROMK potassium channel activity; Tet-inducible ROMK, thallium flux fluorescence; actives lie on both sides; B-score at 10 µM; 130,000 compounds, 2% hits; AID 1918;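 active = signal ratio slope over the read window, or its plate-corrected B-score, at least 3 SD from the plate mean, either direction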;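 note: B-score of the F/F0 ratio slope over 7 to 12 s after thallium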
Target sequence (P48048 whole entry, looked up): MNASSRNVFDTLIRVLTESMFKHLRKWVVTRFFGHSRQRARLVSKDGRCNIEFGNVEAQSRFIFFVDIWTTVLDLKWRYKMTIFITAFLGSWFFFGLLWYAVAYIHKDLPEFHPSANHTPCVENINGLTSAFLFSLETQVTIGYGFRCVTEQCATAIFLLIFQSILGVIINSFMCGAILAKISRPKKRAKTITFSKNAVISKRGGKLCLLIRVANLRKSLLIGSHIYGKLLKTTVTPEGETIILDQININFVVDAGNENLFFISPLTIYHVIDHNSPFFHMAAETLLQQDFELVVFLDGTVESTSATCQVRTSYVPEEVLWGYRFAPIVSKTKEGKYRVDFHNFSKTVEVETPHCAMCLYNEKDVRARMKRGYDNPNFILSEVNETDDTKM
WT yeast gro inh: growth inhibition of WT yeast, mitochondrial fusion screen | mitochondrial fusion phenotypic screen, WT strain | inhibition, % at 10 µM | 190,000 compounds, 2.1% hits | AID 1362; in the data active = inhibition above about 58%; tested in S. cerevisiae
A number is an active result; – = inactive; · = no result shown.

SMILES	Lmaj promast	KCC2 mod	Diaph act CS	Diaph inh CS	ROMK mod	WT yeast gro inh
CC(C)CNC(=O)c1cccc(NC(=O)c2ccco2)c1	79	·	–	–	–	–
Cc1ccc(S(=O)(=O)NNC(=O)c2cccc(O)c2)cc1	–	–	–	–	–	–
Cc1ccc(-c2nc(=S)c3c(n2Cc2ccco2)CCCC3)cc1	–	24.7	–	–	–	–
CN1CCC(Oc2ccc(Sc3ccccc3)cc2)CC1	100	·	–	–	–	–
CC1(C)N([O-])C2=C(c3ccccc3C2=O)[N+](=O)C1(C)C	–	·	–	66.7	–	–
Cc1nc([N+](=O)[O-])c(Br)n1CC(=O)c1ccccc1	96	·	–	–	–	–
Cc1ccc(S(=O)(=O)N2CCC(C(=O)N[C@@H](C)C(=O)NC3CCCCC3)CC2)cc1	–	–	–	–	·	–
O=C(Nc1ncccn1)C12CC3CC(CC(C3)C1)C2	·	–	·	·	–	·
O=C(NCCCN1CCc2ccccc2C1)Nc1ccc(Cl)cc1	78.4	–	–	–	·	–
Cc1cccc(NC(=O)C2CCCN(S(=O)(=O)c3cccc4cccnc34)C2)c1 (stereo not given)	–	·	–	–	·	–
C=CCn1c(=S)[nH]c2sc3c(c2c1=O)CCC3	–	31	–	–	3.2	–
Cc1cc(C)cc(NC(=O)C/C(N)=N/O)c1	–	–	–	–	–	–
CN(C)CCCn1c(NCc2ccc3c(c2)OCO3)nc2ccccc21	66.0	·	–	–	–	–
CC(C)CCNC(=O)CN(C(=O)CCC(=O)Nc1ccccn1)c1ccc(F)c(Cl)c1	95	–	–	–	–	–
Cc1ccc(/C=C/C(=O)NCc2cccs2)o1	–	–	–	–	–	–
OC(COc1ccccc1)CN1CCCC1 (stereo not given)	–	–	–	–	–	–
O=C(CSCc1ccc(Br)cc1)N=Nc1c(O)[nH]c2ccccc12	–	10	–	–	·	–
CCC(C)NC(=O)c1ccccc1NC(=O)COc1ccc(OC)cc1 (stereo not given)	–	–	–	–	–	–
COc1ccc(N(C)S(=O)(=O)c2cccc(C(=O)OC(C(=O)Nc3cc(C)cc(C)c3)c3ccccc3)c2)cc1 (stereo not given)	96	–	–	–	–	–
COc1ccc(C(=O)N/C(=C/c2cccs2)C(=O)NN)cc1OC	·	–	·	·	·	·
O=C(O)CC12CC3CC(C1)CC(n1ncc(NCc4ccc5c(c4)OCO5)c(Cl)c1=O)(C3)C2	–	–	–	–	–	–
CN(CC(=O)O/N=C(\N)c1cccc([N+](=O)[O-])c1)S(=O)(=O)c1ccccc1	–	·	–	–	–	58
O=C1CSC(c2cccc([N+](=O)[O-])c2)N1CCN1CCCCC1 (stereo not given)	85	·	–	–	·	–
COc1cccc(N2CCN(C(=O)Nc3ccccc3Cl)CC2)c1	–	–	–	–	–	–
O=C(NC1=C(Nc2ccc(F)cc2)C(=O)c2ccccc2C1=O)c1ccc(Cl)cc1	95.9	–	–	–	–	67.3
SMILES	Lmaj promast	KCC2 mod	Diaph act CS	Diaph inh CS	ROMK mod	WT yeast gro inh
Cc1ccc(NC(=O)CN2C(=O)S/C(=C\c3ccc(-c4cccc(C(=O)O)c4C)o3)C2=O)cc1C	–	–	–	110.4	–	–
CC(C)=NOc1cc(NC(=O)CCl)cc([N+](=O)[O-])c1	98.6	–	–	–	–	–
CCC1CCC(C(=O)NNC(=O)c2cc(-c3ccco3)[nH]n2)CC1 (stereo not given)	–	–	–	–	–	–
COc1ccc(CNC(=S)Nc2ccc(F)c(Cl)c2)cc1	–	–	–	–	–	–
Nc1nn2cc(-c3ccccc3)nc2c2ccccc12	87	–	–	–	–	–
Cc1nn(-c2ccccc2)c(Cl)c1C(=O)NCCN(C)C	–	–	–	–	–	–
CC(C)CCc1noc(CN(C)CC2CCN(Cc3ccccc3)CC2)n1	83	·	–	–	–	–
O=S(=O)(NC(=NC1CCCC1)C(F)(F)F)c1ccccc1	–	–	–	–	–	–
Cc1nc2ncnn2c(C)c1Cc1cccc(C(F)(F)F)c1	–	–	–	–	–	–
O=C(CNC(=O)c1ccccc1)N/N=C/c1ccc([N+](=O)[O-])s1	100.5	–	–	–	–	–
COc1ccc(C)cc1S(=O)(=O)N(CC(=O)N1CCOCC1)Cc1ccccc1	–	·	–	–	·	–
CC(C)C[C@H](NC(=O)OC(C)(C)C)c1n[nH]c(=S)n1N	–	–	–	–	–	–
